Calls of active or inactive are those of the source. No cut-off for these calls is given here.
Columns and labels:
[1] = molecular target: Dual specificity mitogen-activated protein kinase kinase; MEK1/2 (Homo sapiens) (UniProt P36507+Q02750); experiment: Inhibition of MEK phosphorylation in EGF-stimulated human MDA-MB-468 cells incubated for 2 hrs followed by 10 mins EGF stimulation by Western blotting analysis
Outline: (§1)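 MDA-MB-468 cells grown to ~80% confluence, serum-starved 20 h, then given peptide at the indicated concentrations in serum-free medium for 2 h. EGF (50 ng/mL final) added for 10 min. Lysis in RIPA with protease/phosphatase inhibitors and 5 mM EDTA; ~20 μg protein run on 10% SDS-PAGE. Blots probed for phospho- and total MEK and ERK1/2, GAPDH loading control.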

[2] = Drug uptake in human HeLa cells assessed as cytosolic entry efficiency measured as fluorescence at 5 uM incubated for 2 hrs by flow cytometry relative to CPP9 (100%); assay type: ADME, cell-based
Outline: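 HeLa cells seeded 24 h earlier, given 5 μM naphthofluorescein-labelled peptide in DMEM with 1% or 10% FBS, 37 °C, 2 h. Cells DPBS-washed, trypsinized, flow cytometry with 633-nm excitation, APC channel, 10,000 live-cell events gated. Signal read as cytosolic entry because NF is non-fluorescent in acidic compartments; mean ± SD of three independent experiments, relative to CPP9 (100%).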

[3] = molecular target: T1, Growth factor receptor-bound protein 2 (Homo sapiens, UniProt P62993); experiment: Binding affinity to Grb2-SH2 domain (unknown origin) expressed in Escherichia coli […] after 2 hrs by fluorescence polarization assay
[4] = Metabolic stability of the compound in human MDA-MB-468 cells assessed as protein-tyrosine phosphatase-mediated endogenous dephosphorylation incubated for 2 hrs; assay type: ADME, cell-based; details: mda-mb-468, 2 h
MDA-MB-468 = experiment: Effect on intracellular MEK expression in EGF-stimulated human MDA-MB-468 cells incubated for 2 hrs followed by 10 mins EGF stimulation by Western blotting analysis; assay type: functional, cell-based; outline: as §1
[5] = molecular target: Mitogen-activated protein kinase; ERK1/ERK2 (Homo sapiens) (UniProt P27361+P28482); experiment: Inhibition of ERK1/2 phosphorylation in EGF-stimulated human MDA-MB-468 cells incubated for 2 hrs followed by 10 mins EGF stimulation by Western blotting analysis; outline: as §1
Chain of Mitogen-activated protein kinase; ERK1/ERK2 (Homo sapiens) (P27361 whole entry, looked up, the tested form may be a part): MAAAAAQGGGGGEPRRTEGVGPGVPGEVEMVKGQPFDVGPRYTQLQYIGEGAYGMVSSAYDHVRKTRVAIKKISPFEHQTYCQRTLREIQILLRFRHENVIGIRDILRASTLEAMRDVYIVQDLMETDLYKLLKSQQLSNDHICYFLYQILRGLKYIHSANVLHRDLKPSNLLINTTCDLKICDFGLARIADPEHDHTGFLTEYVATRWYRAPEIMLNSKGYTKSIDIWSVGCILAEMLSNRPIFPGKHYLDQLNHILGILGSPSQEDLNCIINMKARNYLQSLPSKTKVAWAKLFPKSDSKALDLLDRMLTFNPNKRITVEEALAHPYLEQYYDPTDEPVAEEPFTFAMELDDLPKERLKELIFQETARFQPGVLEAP
Chain of Mitogen-activated protein kinase; ERK1/ERK2 (Homo sapiens) (P28482 whole entry, looked up, the tested form may be a part): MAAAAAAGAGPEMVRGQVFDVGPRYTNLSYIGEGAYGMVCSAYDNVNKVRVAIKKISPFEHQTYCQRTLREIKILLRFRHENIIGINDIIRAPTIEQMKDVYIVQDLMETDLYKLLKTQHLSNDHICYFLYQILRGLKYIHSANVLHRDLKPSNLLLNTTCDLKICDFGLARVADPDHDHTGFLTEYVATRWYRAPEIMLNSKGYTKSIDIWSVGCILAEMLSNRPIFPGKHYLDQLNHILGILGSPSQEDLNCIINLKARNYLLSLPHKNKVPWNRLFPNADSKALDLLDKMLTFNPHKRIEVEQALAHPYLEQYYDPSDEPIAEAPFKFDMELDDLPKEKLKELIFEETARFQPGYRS

[6] = molecular target: T1, Growth factor receptor-bound protein 2; experiment: Binding affinity to Grb2-SH2 domain (unknown origin) expressed in Escherichia coli […] after 1 hr by fluorescence polarization assay; details: in the assay text read “after 2 hrs” for “after 1 hr”
Outline: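 GST-Grb2 SH2 domain expressed in E. coli BL21(DE3), glutathione-Sepharose purified. […] IC50 from four-parameter logistic fit of FP versus peptide concentration, three sets of experiments.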

Chain of Dual specificity mitogen-activated protein kinase kinase; MEK1/2 (Homo sapiens) (P36507 whole entry, looked up): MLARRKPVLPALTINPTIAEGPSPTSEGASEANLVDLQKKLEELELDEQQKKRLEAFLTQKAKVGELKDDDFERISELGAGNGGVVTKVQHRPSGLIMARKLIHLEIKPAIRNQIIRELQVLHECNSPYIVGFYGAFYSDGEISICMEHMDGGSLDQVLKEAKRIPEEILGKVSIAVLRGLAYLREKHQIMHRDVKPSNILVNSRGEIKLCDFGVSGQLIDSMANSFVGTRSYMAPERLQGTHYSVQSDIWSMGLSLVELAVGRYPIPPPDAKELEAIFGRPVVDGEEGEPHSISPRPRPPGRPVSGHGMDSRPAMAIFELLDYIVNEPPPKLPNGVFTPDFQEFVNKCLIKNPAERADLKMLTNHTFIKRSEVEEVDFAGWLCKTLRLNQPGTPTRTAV
Chain of Dual specificity mitogen-activated protein kinase kinase; MEK1/2 (Homo sapiens) (Q02750 whole entry, looked up): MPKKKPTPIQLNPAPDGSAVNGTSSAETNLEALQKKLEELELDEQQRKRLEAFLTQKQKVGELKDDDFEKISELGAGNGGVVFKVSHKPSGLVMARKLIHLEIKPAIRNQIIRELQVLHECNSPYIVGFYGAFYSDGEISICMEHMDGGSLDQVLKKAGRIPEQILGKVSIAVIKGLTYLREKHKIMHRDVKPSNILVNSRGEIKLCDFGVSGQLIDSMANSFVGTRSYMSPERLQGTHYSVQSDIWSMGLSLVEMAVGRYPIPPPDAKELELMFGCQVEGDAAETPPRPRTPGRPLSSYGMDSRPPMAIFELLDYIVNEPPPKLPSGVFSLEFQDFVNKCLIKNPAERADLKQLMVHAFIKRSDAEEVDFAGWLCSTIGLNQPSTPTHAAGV

inhibition [1]	RFU [2] [%]	IC50 [3] [µM]	Stabilty [4]	inhibition [5]	IC50 [6] [µM]	Compound	Activity (MDA-MB-468)
inactive	2	0.1	–	–	–	CC(C)[C@@H]1NC(=O)[C@H](Cc2ccc(OP(=O)(O)O)cc2)NC(=O)[C@H](CCCNC(=N)N)NC(=O)[C@H](CCCNC(=N)N)NC(=O)[C@@H]2CCCN2C(=O)[C@H]2CCCN2C(=O)[C@@H](C)NC(=O)[C@H](C)NC(=O)[C@H](Cc2ccccc2)NC(=O)[C@H](CC(=O)NCCOCCOCC(=O)N[C@@H](CCCCNC(=O)c2ccc3c(c2)C(=O)OC32c3ccc4cc(O)ccc4c3Oc3c2ccc2cc(O)ccc32)C(N)=O)NC1=O	–
Active	49	–	Unstable	inactive	0.4	CC(C)[C@@H]1NC(=O)[C@H](Cc2ccc(OP(=O)(O)O)cc2)NC(=O)[C@H](CCCNC(=N)N)NC(=O)[C@H](CCCNC(=N)N)NC(=O)[C@@H]2CCCN2C(=O)[C@H]2CCCN2C(=O)[C@@H](CCCNC(=N)N)NC(=O)[C@H](Cc2ccc3ccccc3c2)NC(=O)[C@H](Cc2ccccc2)NC(=O)[C@H](CC(=O)NCCOCCOCC(=O)N[C@@H](CCCCNC(=O)c2ccc3c(c2)C(=O)OC32c3ccc4cc(O)ccc4c3Oc3c2ccc2cc(O)ccc32)C(N)=O)NC1=O	inactive
inactive	34	> 10	–	–	–	CC(C)[C@@H]1NC(=O)[C@H](Cc2ccc(O)cc2)NC(=O)[C@H](CCCNC(=N)N)NC(=O)[C@H](CCCNC(=N)N)NC(=O)[C@@H]2CCCN2C(=O)[C@H]2CCCN2C(=O)[C@@H](CCCNC(=N)N)NC(=O)[C@H](Cc2ccc3ccccc3c2)NC(=O)[C@H](Cc2ccccc2)NC(=O)[C@H](CC(=O)NCCOCCOCC(=O)N[C@@H](CCCCNC(=O)c2ccc3c(c2)C(=O)OC32c3ccc4cc(O)ccc4c3Oc3c2ccc2cc(O)ccc32)C(N)=O)NC1=O	–
